Data reported in ChEMBL document CHEMBL1134373, “A potent, nonpeptidyl 1H-quinolone antagonist for the gonadotropin-releasing hormone receptor” (J Med Chem, 2001).

Assays:
[1] = Area under curve was determined after intravenous administration of a dose of 3 mg/kg; assay type: ADME, organism-based; design: dose 3 mg/kg, route intravenous; details: in vivo
Method in brief: (§1)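 Male rhesus monkeys received a single iv dose in ethanol/PEG400/saline (10/40/50, v/v/v) via the brachiocephalic vein. Femoral vein blood was drawn at 5, 15, 30 min and 1, 2, 4, 6, 8, 24 h. Plasma was extracted with ethyl acetate and assayed by LC/MS/MS against an internal standard (LOQ 2.0 ng/mL). AUC came from linear/log trapezoidal rule with extrapolation by Ct/λ; t1/2 = 0.693/λ; Clp = dose/AUC(0-∞).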

[2] = Area under curve was determined after intravenous administration of a dose of 0.5 mg/kg; assay type: ADME, organism-based; design: dose 0.5 mg/kg, route intravenous; details: in vivo; method in brief: as §1
[3] = molecular target: T1, Gonadotropin-releasing hormone receptor (Homo sapiens, UniProt P30968); assay: Functional antagonism at the human GnRH receptor (PI turnover)
T1 sequence (P30968 whole entry): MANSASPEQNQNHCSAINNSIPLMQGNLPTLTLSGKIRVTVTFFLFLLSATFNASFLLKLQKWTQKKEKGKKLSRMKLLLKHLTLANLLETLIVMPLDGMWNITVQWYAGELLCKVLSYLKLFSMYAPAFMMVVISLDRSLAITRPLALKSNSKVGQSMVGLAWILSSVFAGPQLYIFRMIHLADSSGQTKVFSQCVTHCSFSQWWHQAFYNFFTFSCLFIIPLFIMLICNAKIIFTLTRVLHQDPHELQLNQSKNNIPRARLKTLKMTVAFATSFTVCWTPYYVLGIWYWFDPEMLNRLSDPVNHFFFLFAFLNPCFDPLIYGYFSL
Method in brief: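 CHO cells stably expressing human GnRH receptor were labelled 48 h with 1 μCi [3H]inositol in inositol-free F12 with 10% dialyzed FBS. After washing with PBS containing 10 mM LiCl, cells were preincubated with graded compound for 2 h at 37 °C. 0.5 nM GnRH was then added for 60 min, followed by formic acid lysis. IC50 is inhibition of GnRH-stimulated PI hydrolysis.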

[4] = Plasma clearance was determined fter intravenous administration of a dose of 3 mg/kg; assay type: ADME, organism-based; design: dose 3 mg/kg, route intravenous; details: read-out: ClP; method in brief: as §1
[5] = molecular target: T1, Gonadotropin-releasing hormone receptor; assay: In vitro inhibition of binding to GnRH receptor in human
Method in brief: (§2)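 Crude membranes came from rat pituitary (rat) or from CHO-K1 cells stably expressing human GnRH receptor (human). Competition was run against [125I-Tyr5]buserelin (1000 Ci/mmol) in 50 mM Tris-HCl pH 7.5 with 2 mM MgCl2 and 0.1% BSA. IC50 is the concentration giving 50% inhibition of specific binding.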

[6] = Half life period was determined after intravenous administration of 0.5 mg/kg; assay type: ADME, organism-based; design: dose 0.5 mg/kg, route intravenous; details: in vivo; method in brief: as §1
[7] = Plasma clearance was determined fter intravenous administration of a dose of 0.5 mg/kg; assay type: ADME, organism-based; design: dose 0.5 mg/kg, route intravenous; details: read-out: ClP; method in brief: as §1
[8] = Half life period was determined after intravenous administration of 3 mg/kg; assay type: ADME, organism-based; design: dose 3 mg/kg, route intravenous; details: in vivo; method in brief: as §1
[9] = molecular target: T2, Gonadotropin-releasing hormone receptor (Rattus norvegicus, UniProt P30969); assay: Functional antagonism at GnRH receptor in rat (PI turnover)
T2 sequence (P30969 whole entry): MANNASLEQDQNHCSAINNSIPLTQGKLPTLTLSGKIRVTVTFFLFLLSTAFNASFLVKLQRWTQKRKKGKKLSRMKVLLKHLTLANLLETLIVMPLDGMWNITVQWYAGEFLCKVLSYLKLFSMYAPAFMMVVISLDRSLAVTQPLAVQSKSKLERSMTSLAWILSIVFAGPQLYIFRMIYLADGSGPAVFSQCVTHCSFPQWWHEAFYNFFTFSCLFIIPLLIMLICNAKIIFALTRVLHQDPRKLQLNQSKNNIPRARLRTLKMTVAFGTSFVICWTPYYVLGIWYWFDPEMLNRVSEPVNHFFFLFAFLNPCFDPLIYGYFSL

[10] = molecular target: T2, Gonadotropin-releasing hormone receptor; assay: In vitro inhibition of binding to GnRH receptor in rat; method in brief: as §2

Compound: Cc1cc(-c2c(OCC[C@@H]3CCN3)c3cc(C(=O)Nc4ccncn4)c(Cl)cc3[nH]c2=O)cc(C)c1C
- AUC [1]: 1320 ng·h/mL
- AUC [2]: 303 ng·h/mL
- IC50 [3]: 1 nM
- clearance [4]: 33 mL/min/kg
- IC50 [5]: 0.44 nM
- half-life [6]: 570 min
- clearance [7]: 30 mL/min/kg
- half-life [8]: 300 min
- IC50 [9]: 81 nM
- IC50 [10]: 4 nM
